# Assay results from ChEMBL document CHEMBL2034960, “Bryonolic acid transcriptional control of anti-inflammatory and antioxidant genes in macrophages in vitro and in vivo” (J Nat Prod, 2012).
# Active and inactive are the calls of the source. No cut-off for these calls is given here.
# Legend:
# [1] = molecular target: T1, Nuclear factor erythroid 2-related factor 2 (Mus musculus) (UniProt Q60795); assay: Induction of Nrf2-mediated GR mRNA expression in mouse RAW264.7 cells at 100 uM after 24 hrs by quantitative RT-PCR analysis relative to control; format: cell-based
# T1 sequence (whole entry): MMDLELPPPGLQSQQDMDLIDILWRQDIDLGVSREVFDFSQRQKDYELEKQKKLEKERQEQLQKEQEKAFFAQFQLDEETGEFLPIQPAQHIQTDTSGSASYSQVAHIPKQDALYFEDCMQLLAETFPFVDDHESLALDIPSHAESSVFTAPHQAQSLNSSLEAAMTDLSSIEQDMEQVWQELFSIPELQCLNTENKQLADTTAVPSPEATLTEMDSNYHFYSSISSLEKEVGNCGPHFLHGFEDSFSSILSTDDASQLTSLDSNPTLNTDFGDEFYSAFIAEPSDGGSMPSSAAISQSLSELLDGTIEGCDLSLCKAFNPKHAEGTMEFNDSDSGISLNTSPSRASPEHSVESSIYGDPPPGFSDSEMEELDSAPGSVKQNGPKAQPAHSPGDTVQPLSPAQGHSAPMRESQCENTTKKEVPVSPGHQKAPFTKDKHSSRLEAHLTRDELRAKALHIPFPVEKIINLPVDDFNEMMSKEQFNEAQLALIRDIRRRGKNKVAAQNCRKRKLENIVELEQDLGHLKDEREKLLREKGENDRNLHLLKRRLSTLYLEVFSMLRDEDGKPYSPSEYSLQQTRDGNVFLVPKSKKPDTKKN
# [2] = test system: RAW264.7; assay: Antiinflammatory activity in mouse RAW264.7 cells assessed as inhibition of LPS-induced nitric oxide production at 50 to 100 uM after 24 hrs by Griess method; format: functional; set-up: scale not given: the % may be the effect or the level left
# [3] = test system: RAW264.7; assay: Antioxidant activity in LPS-stimulated mouse RAW264.7 cells assessed as induction of HO-1 mRNA expression at 100 uM after 4 hrs by RT-PCR analysis; format: functional, cell-based
# [4] = test system: RAW264.7; assay: Cytotoxicity against mouse RAW264.7 cells at 100 uM after 8 hrs by MTT assay; format: cell-based; conditions: raw264.7, 8 h
# [5] = molecular target: T1, Nuclear factor erythroid 2-related factor 2 (Mus musculus); assay: Induction of nuclear translocation of Nrf2 in mouse RAW264.7 cells assessed as decrease in cytoplasmic fraction at 50 uM after 1 hr; format: cell-based
# Procedure, shortened: (§1)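 RAW 264.7 macrophages treated with 50 or 100 μM compound for various times (1–4 h window examined). Cytoplasmic and nuclear fractions were separated and probed for Nrf2 by immunoblot. Translocation was scored as loss of cytoplasmic Nrf2 and nuclear accumulation relative to DMSO control.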
# [6] = molecular target: T1, Nuclear factor erythroid 2-related factor 2 (Mus musculus); assay: Induction of nuclear translocation of Nrf2 in mouse RAW264.7 cells assessed as decrease in cytoplasmic fraction at 100 uM after 1 hr; format: cell-based; procedure, shortened: as §1
# [7] = molecular target: T1, Nuclear factor erythroid 2-related factor 2 (Mus musculus); assay: Induction of nuclear translocation of Nrf2 in mouse RAW264.7 cells assessed as decrease in cytoplasmic fraction at 100 uM after 1 to 4 hrs; format: cell-based; procedure, shortened: as §1
# [8] = molecular target: T1, Nuclear factor erythroid 2-related factor 2 (Mus musculus); assay: Induction of Nrf2-mediated HO1 mRNA expression in mouse RAW264.7 cells at 100 uM after 16 to 20 hrs by quantitative RT-PCR analysis relative to control; format: cell-based
# [9] = molecular target: T1, Nuclear factor erythroid 2-related factor 2 (Mus musculus); assay: Induction of Nrf2-mediated HO1 mRNA expression in mouse RAW264.7 cells at 100 uM after 24 hrs by quantitative RT-PCR analysis relative to control; format: cell-based
# [10] = molecular target: T1, Nuclear factor erythroid 2-related factor 2 (Mus musculus); assay: Induction of Nrf2-mediated NQO1 mRNA expression in mouse RAW264.7 cells at 100 uM after 16 to 20 hrs by quantitative RT-PCR analysis relative to control; format: cell-based
# [11] = molecular target: T1, Nuclear factor erythroid 2-related factor 2 (Mus musculus); assay: Induction of Nrf2-mediated NQO1 mRNA expression in mouse RAW264.7 cells at 100 uM after 24 hrs by quantitative RT-PCR analysis relative to control; format: cell-based
# Procedure, shortened: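 RAW 264.7 cells (DMEM, 10% FBS, 37°C, 5% CO2) exposed to 100 μM compound for a series of time points without stated LPS activation. Total RNA isolated, converted to cDNA, and NQO1 quantified by TaqMan real-time RT-PCR using mouse-specific assays. Fold change versus control derived by the ΔΔCt relative quantification method (40 cycles, 95/60 °C).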
# [12] = molecular target: T1, Nuclear factor erythroid 2-related factor 2 (Mus musculus); assay: Induction of Nrf2-mediated CAT mRNA expression in mouse RAW264.7 cells at 100 uM after 4 to 24 hrs by quantitative RT-PCR analysis relative to control; format: cell-based
# [13] = molecular target: T1, Nuclear factor erythroid 2-related factor 2 (Mus musculus); assay: Induction of Nrf2-mediated HO1 […] expression in C57BL/6 mouse primary peritoneal macrophages after 48 hrs by immunoblot analysis
# [14] = molecular target: T1, Nuclear factor erythroid 2-related factor 2 (Mus musculus); assay: Induction of Nrf2-mediated HO1 […] expression in C57BL/6 mouse primary peritoneal macrophages at 10 uM after 48 hrs by immunoblot analysis
# [15] = molecular target: T1, Nuclear factor erythroid 2-related factor 2 (Mus musculus); assay: Induction of Nrf2-mediated HO1 […] expression in C57BL/6 mouse primary peritoneal macrophages at 50 uM after 48 hrs by immunoblot analysis
# [16] = test system: Peritoneal macrophage cell; assay: Induction of HO1 […] expression in Nrf2-knockout mouse primary peritoneal macrophages at 5 to 100 uM after 48 hrs by immunoblot analysis; format: functional, cell-based
# [17] = test system: RAW264.7; assay: Antiinflammatory activity in mouse RAW264.7 cells assessed as inhibition of LPS-induced iNOS protein expression at 50 to 100 uM by immunoblot analysis; format: functional, cell-based; conditions: TDE = time-dependent effect
# [18] = test system: RAW264.7; assay: Antiinflammatory activity in mouse RAW264.7 cells assessed as inhibition of LPS-induced iNOS protein expression after 24 hrs by immunoblot analysis; format: functional, cell-based
# [19] = test system: RAW264.7; assay: Antioxidant activity in mouse RAW264.7 cells assessed as induction of HO1 expression at 10 to 100 uM by immunoblot analysis; format: functional, cell-based; conditions: TDE = time-dependent effect
# [20] = test system: RAW264.7; assay: Cytotoxicity against mouse RAW264.7 cells at 1000 uM after 24 hrs by MTT assay; format: cell-based; conditions: raw264.7, 24 h
# [21] = test system: RAW264.7; assay: Antioxidant activity in LPS-stimulated mouse RAW264.7 cells assessed as induction of HO-1 […] expression after 24 hrs by immunoblot analysis; format: functional, cell-based
# [22] = test system: RAW264.7; assay: Antioxidant activity in mouse RAW264.7 cells assessed as induction of HO1 expression after 24 hrs by immunoblot analysis
# [23] = test system: Mus musculus; assay: Induction of HO1 […] expression in Nrf2-wild type C57BL/6 mouse liver at 500 mg/kg, ip measured after 8 hrs by immunoblot analysis
# [24] = test system: Mus musculus; assay: Induction of HO1 […] expression in Nrf2-knock out C57BL/6 mouse liver at 500 mg/kg, ip measured after 8 hrs by immunoblot analysis
# [25] = test system: RAW264.7; assay: Antiinflammatory activity in mouse RAW264.7 cells assessed as inhibition of LPS-induced iNOS protein expression at 100 uM after 4 hrs by immunoblot analysis
smiles,measurement,setting,value
CC1(C)[C@@H](O)CC[C@]2(C)C3=C(CC[C@@H]12)[C@@]1(C)CC[C@@]2(C)CC[C@@](C)(C(=O)O)C[C@H]2[C@]1(C)CC3 [BRYONOLIC ACID],Activity,[1],inactive
same,Activity,[2],72%
same,Activity,[3],Active
same,Activity,[4],Non-toxic
same,Activity,[5],Active
same,Activity,[6],Active
same,Activity,[7],Active
same,Activity,[8],Active
same,Activity,[9],Active
same,Activity,[10],Active
same,Activity,[11],Active
same,Activity,[12],Active
same,Activity,[13],Dose-dependent effect
same,Activity,[14],Active
same,Activity,[15],Active
same,Activity,[16],inactive
same,Activity,[17],tde
same,Activity,[18],Dose-dependent effect
same,Activity,[19],tde
same,Activity,[20],Toxic
same,Activity,[21],Dose-dependent effect
same,Activity,[22],Dose-dependent effect
same,Activity,[23],Active
same,Activity,[24],inactive
same,Activity,[25],Active
